# Source: PubChem
# TbMetRS inhib: blocks T. brucei methionyl-tRNA synthetase activity; purified T. brucei MetRS, ATP depletion, Kinase-Glo luminescence; inhibition, % at 11.9 µM; actives 0.4% (n = 360,000); AID 624268;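 active = inhibition above a per-plate cutoff of the control wells' mean inhibition plus 3 SD, cut at about 5.5% in these data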;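 also: 0% = DMSO wells median and 100% = median of wells with control inhibitor compound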
#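 Test system – parasite MetRS enzyme · Reagent – substrates ATP, L-methionine and bulk Escherichia coli tRNA · Doses – 11.9 µM compound single dose, 0.9% DMSO · Times – 15 min enzyme-compound preincubation, 2 h reaction, 10 min detection, 25 °C · Signal – Kinase-Glo luminescence, ATP depletion format · Controls – DMSO-only wells as low control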
# GRIN3A LBD mod: NR3A (human) ligand-binding domain modulation | NR3A LBD differential scanning fluorimetry, Tm shift; 0% = protein alone, 100% = glycine-bound protein | Tm shift relative to glycine control, % at 25 µM | actives 2.5% (n = 340,000) | AID 1259313;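 active = melting temperature shift of at least 10% of the positive control shift, at one fixed dose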
# MPTP block: blocks calcium-induced mitochondrial swelling; isolated mouse mitochondria, Ca2+ swelling absorbance, 30 min; inhibition, % at 10 µM; actives 1.4% (n = 360,000);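 active = inhibition of 50% or more, scaled per plate between neutral and stimulator controls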;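 also: 0% = DMSO wells given calcium and 100% = 1 mM EGTA wells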
# CHOP inhibitor: blocks CHOP induction under ER stress | CHO-K1 CHOP-promoter luciferase, tunicamycin-induced, 15-18 h | inhibition, % at 10 µM | actives 3.8% (n = 220,000) | AID 2732;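 active = compounds that reduced the stress-induced luciferase reporter signal by more than about 70% of percent inhibition, limit read from the data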;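 also: 0% = tunicamycin plus vehicle and 100% = wells without tunicamycin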
# WT yeast gro inh: growth inhibition of WT yeast, mitochondrial fusion screen. mitochondrial fusion phenotypic screen, WT strain. inhibition, % at 10 µM. actives 2.1% (n = 190,000); in the data active = inhibition above about 58%; tested in S. cerevisiae
# EBV gp42 block: blocks Epstein-Barr virus glycoprotein 42 binding; inhibition, % (tested at 21.74 µM); actives 0.42% (n = 220,000); Fluorescence polarization binding assay, mP read-out; in the data active = inhibition above about 50%
# Target sequence (Q1HVG2 whole entry, looked up): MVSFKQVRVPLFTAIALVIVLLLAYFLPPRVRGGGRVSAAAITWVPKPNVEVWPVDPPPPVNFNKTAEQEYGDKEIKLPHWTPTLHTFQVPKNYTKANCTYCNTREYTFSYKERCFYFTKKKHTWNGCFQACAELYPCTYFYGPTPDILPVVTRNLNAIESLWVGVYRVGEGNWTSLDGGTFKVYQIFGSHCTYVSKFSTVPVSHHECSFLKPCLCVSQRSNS
# * = called active by the depositor; x = no result shown. Shown are actives, neighbours in structure and some others; about 6.4% of the full set was active somewhere.
SMILES,TbMetRS inhib,GRIN3A LBD mod,MPTP block,CHOP inhibitor,WT yeast gro inh,EBV gp42 block
O=C(CC1SC(=O)N(c2ccccc2)C1=O)Nc1ccc(Br)cc1 (configuration not stated),0,30*,9,10,x,-4
Nc1c(C(=O)NC2CCCC2)c2nc3ccccc3nc2n1/N=C/c1ccco1,-1,-7,3,21,35,10
O=C1c2ccccc2C(=O)c2c1ccc(C(=O)N1CCCCC1)c2NCCO,-1,12*,7,41,38,-4
COc1ccccc1N1CCN(c2nc(C)nc3c2oc2ccccc23)CC1,-1,1,0,x,75*,-14
O=C(CN1C(=O)NC2(CCCC2)C1=O)N1CCN(S(=O)(=O)c2ccccc2Br)CC1,0,-2,1,x,x,x
CCCN(C(=O)COC(=O)CNC(=O)c1ccc2ccccc2c1)c1c(N)n(Cc2ccccc2)c(=O)[nH]c1=O,0,21*,0,x,x,x
COc1ccc(OC)c(CN(CCN2CCOCC2)C(=O)Nc2cccc(Cl)c2)c1,0,0,0,14,-2,-14
O=C1NC(=Nc2cccc(O)c2)S/C1=C\c1cccc([N+](=O)[O-])c1,0,13*,2,x,x,x
CC(C)c1cc(C(=O)Nc2cccc(Cl)c2)no1,0,-4,-1,-6,30,-9
NC(=S)Nc1cnc2ccccc2c1,0,0,5,-32,-10,-7
Cc1cccnc1Nc1nc(-c2ccc(O)cc2O)cs1,-1,25*,-1,44,48,10
CSc1ncccc1C(=O)OCC(=O)NCc1ccccc1,0,3,0,x,x,x
Cc1cccc(-n2c(CCc3ccccc3)nnc2SCC(=O)c2ccccc2)c1,1,-5,7,51,68*,6
COc1ccc2oc(C(=O)Nc3nc(C)cs3)c(C)c2c1,-1,20*,1,x,x,x
Cc1cc(C)n(CCc2nc(-c3ccc(C(C)(C)C)cc3)cs2)n1,0,12*,31,67,75*,-4
CCOC(=O)c1cc2sc(C)cc2n1CC(=O)Nc1ccc2c(c1)OCCO2,0,-2,2,44,15,-9
CCOC(=O)c1cnn(-c2cc(C)cc(C)c2)c1N,0,0,-1,4,0,-4
Cc1nc(S(=O)(=O)N2CCN(C3c4ccccc4-c4ccccc43)CC2)cn1C,0,-1,2,15,x,-3
CCCCNC(=O)CSc1nc(O)c(Cc2ccc(OC)cc2)c(=O)[nH]1,-1,-1,1,-2,x,12
CC1=Nc2ccccc2/C1=C/c1c(N)n2c(S(=O)(=O)CC(C)C)nsc2nc1=O,0,16*,16,-9,13,4
Cn1nc(C(F)(F)F)c2cc(NC(=O)OCc3ccc(F)cc3)sc21,-2,-2,11,50,79*,11
Cc1ccc2nc(-c3cccc(Br)c3)cc(C(=O)NC3CC3)c2c1,1,13*,0,x,x,x
O=C(Nc1nnc(-c2cccs2)s1)c1cccc(F)c1,0,-7,-1,93*,13,-23
CCCOc1ccc(C2C(C(=O)c3ccco3)=C(O)C(=O)N2CCN2CCOCC2)cc1OC (configuration not stated),x,x,x,-2,58*,1
BrC(/C=N/Nc1nc(N2CCOCC2)nc(N2CCOCC2)n1)=C/c1ccccc1,0,1,-8,82*,2,0
SMILES,TbMetRS inhib,GRIN3A LBD mod,MPTP block,CHOP inhibitor,WT yeast gro inh,EBV gp42 block
CCN(CC)c1ccc(NC(=O)CSc2ccsc2[N+](=O)[O-])c(C)c1,0,-5,3,41,14,-3
CC(Oc1ccccc1)C(=O)Nc1ccc(S(=O)(=O)N2CCOCC2)cc1 (configuration not stated),-1,0,0,-22,-14,3
O=C(Cc1nnc(NC(=O)Nc2ccccc2)s1)Nc1ccccc1,2,12*,4,2,x,-10
C=CCNC(=O)c1ccc(C)cc1Cl,0,-1,0,25,4,-3
NC1=NC(=O)/C(=C/c2ccc(Br)cc2)S1,-1,-1,0,x,x,x
Cc1nc2cc(C(F)(F)F)ccc2n1CCNc1nc(-c2ccc([N+](=O)[O-])c(Cl)c2)cs1,0,25*,0,x,x,x
C[C@H](NC(=O)c1[nH]cnc1C(=O)Nc1ccc(Cl)cc1)c1ccccc1,0,24*,4,x,x,x
